In brackets after ≈: the same amount, converted by molar mass.
What was measured:
[1] = system: Mus musculus; assay: Antibacterial activity against Escherichia coli infected in cyclophosphamide treated neutropenic CD1 mouse septicemia model assessed as mouse survival at 1.5 mg/kg, iv dosed at 1 hr post infection followed by redosing at 5 hrs post infection measured at 96 hrs post infection relative to control; type: functional
Summary of the method: (§1)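 Female CD-1 mice were made neutropenic with cyclophosphamide ip, 150 mg/kg on day −4 and 100 mg/kg on day −1. […] Compound was given iv in 3% DMSO/saline at 1 and 5 h postinfection, n = 6 per group. Percent survival was scored at 96 h postinfection.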

[2] = system: Mus musculus; assay: AUC (0 to 24 hrs) in CD1 mouse plasma at 3 mg/kg, iv by LC-MS/MS analysis; type: ADME, organism-based; design: time < 24 hr, dose 3 mg/kg, route intravenous; details: in vivo
Summary of the method: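 CD-1 mice given a single 3 mg/kg iv dose (n = 3) in 3% DMSO/saline; plasma exposure measured.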

[3] = Fraction unbound in mouse plasma at 1 uM by equilibrium dialysis method; type: ADME, cell-free
[4] = system: Mus musculus; assay: Antibacterial activity against Escherichia coli infected in cyclophosphamide treated neutropenic CD1 mouse septicemia model assessed as mouse survival at 3 mg/kg, iv dosed at 1 hr post infection followed by redosing at 5 hrs post infection measured at 96 hrs post infection relative to control; type: functional; summary of the method: as §1
[5] = system: Escherichia coli; assay: Bactericidal activity against wild type Escherichia coli ATCC 25922 assessed as reduction of bacterial load after 24 hrs by time kill assay; type: functional, organism-based
[6] = system: Escherichia coli; assay: Antibacterial activity against wild type Escherichia coli ATCC 25922 in presence of HSA by CLSI M100-S17 protocol based method; type: functional
[7] = system: Klebsiella pneumoniae; assay: Antibacterial activity against wild type Klebsiella pneumoniae ATCC 35657 by CLSI M100-S17 protocol based method; type: functional
[8] = system: Escherichia coli; assay: Antibacterial activity against wild type Escherichia coli ATCC 25922 by CLSI M100-S17 protocol based method; type: functional
[9] = system: Acinetobacter baumannii; assay: Bactericidal activity against wild type Acinetobacter baumannii ATCC BAA-747 assessed as reduction of bacterial load at 0.25 to 4 times MIC after 2 hrs by time kill assay; type: functional
[10] = system: Acinetobacter baumannii; assay: Bactericidal activity against wild type Acinetobacter baumannii ATCC BAA-747 assessed as reduction of bacterial load after 24 hrs by time kill assay; type: functional, organism-based
[11] = system: Acinetobacter baumannii; assay: Antibacterial activity against wild type Acinetobacter baumannii ATCC BAA-747 by CLSI M100-S17 protocol based method; type: functional
[12] = system: Escherichia coli; assay: Antibacterial activity against quinolone resistance Escherichia coli isolate ELZ4251 harboring gyrA/parC mutant by CLSI M100-S17 protocol based method; type: functional
[13] = system: Escherichia coli; assay: Antibacterial activity against fluoroquinolone resistant Escherichia coli SKM18 by CLSI M100-S17 protocol based method; type: functional
[14] = system: Escherichia coli; assay: Bactericidal activity against wild type Escherichia coli ATCC 25922 assessed as reduction of bacterial load at 0.25 to 8 times MIC after 2 hrs by time kill assay; type: functional
[15] = system: Acinetobacter baumannii; assay: Antibacterial activity against fluoroquinolone resistant Acinetobacter baumannii isolate MMX2240 by CLSI M100-S17 protocol based method; type: functional

Structure (SMILES)	survival at 1.5 mg/kg [1] [%]	AUC [2] [ng·h/mL]	Fu [3]	survival at 3 mg/kg [4] [%]	Activity [5]	MIC [6] [µg/mL]	MIC [7] [µg/mL]	MIC [8] [µg/mL]	Activity [9] [log10CFU]	Activity [10]	MIC [11] [µg/mL]	MIC [12] [µg/mL]	MIC [13] [µg/mL]	Activity [14] [log10CFU]	MIC [15] [µg/mL]
COc1c(N2C[C@@H]3CCCN[C@@H]3C2)c(F)cc2c(=O)c(C(=O)O)cn(C3CC3)c12 [MOXIFLOXACIN]	83	640	0.8	100											
CCc1c(-c2ccc3c(c2)cc(CN2CCC2)n3C)[nH]c(=O)c(C(=O)O)c1O					Dose-dependent effect	1.6	0.78 (≈ 2.04 µM)	0.39 (≈ 1.02 µM)	2	Dose-dependent effect	0.39 (≈ 1.02 µM)	1.6 (≈ 4.19 µM)	1.6 (≈ 4.19 µM)	3	6.3 (≈ 16.5 µM)

— ChEMBL document CHEMBL4190388, “Discovery and Optimization of Indolyl-Containing 4-Hydroxy-2-Pyridone Type II DNA Topoisomerase Inhibitors Active against Multidrug Resistant Gram-negative Bacteria” (J Med Chem, 2018)
